In ChEMBL document CHEMBL1158715, “Eremophilane-type sesquiterpene derivatives from Senecio aegyptius var. discoideus” (J Nat Prod, 2005):
The source made the active and inactive calls. The rule behind the calls is not given here.

Columns and labels:
Assay type in all cases: functional, organism-based
[1] = tested on: Bacillus cereus; experiment: Antimicrobial activity against Bacillus cereus El-U 8180 at 400 ug/ml
Method in brief: (§1)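 Filter paper disk diffusion on nutrient agar seeded with the test bacterium. Disks were soaked in the test solution for 30 s, then placed on the agar surface. Plates were incubated at 30 °C for 2 days. Five replicates were run per compound at each concentration. Ampicillin at 200 and 400 μg/mL served as the reference.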

[2] = tested on: Serratia sp.; experiment: Antimicrobial activity against Serratia El-U 9213 at 400 ug/ml; method in brief: as §1
[3] = tested on: Serratia sp.; experiment: Antimicrobial activity against Serratia El-U 9213 at 200 ug/ml; method in brief: as §1
[4] = tested on: Bacillus cereus; experiment: Antimicrobial activity against Bacillus cereus El-U 8180 at 200 ug/ml; method in brief: as §1

SMILES | Activity [1] | Activity [2] | Activity [3] | Activity [4]
CO[C@@]12C[C@@H]3C(=O)CC[C@H](C)[C@@]3(C)CC1=C(C)C(=O)N2 | Active | inactive | inactive | Active
CC1=C2C[C@@]3(C)C(=C[C@@]2(O)OC1=O)[C@H](O)CC[C@@H]3C | Active | Active | Active | Active
CO[C@@]12C[C@@]34O[C@@H]3CC[C@H](C)[C@@]4(C)CC1=C(C)C(=O)O2 | Active | inactive | inactive | Active
CO[C@@]12C=C3[C@H](O)CC[C@H](C)[C@@]3(C)CC1=C(C)C(=O)O2 | Active | Active | Active | Active
CC1=C2C[C@@]3(C)C(=C[C@H]2OC1=O)[C@H](O)CC[C@@H]3C | Active | inactive | inactive | Active
CC1=C2C[C@]3(C)[C@@H](C)CC[C@H]4O[C@]43C[C@@]2(O)OC1=O | Active | Active | Active | Active
